Test results published in paper PMC7302971 (Bioorganic chemistry, 2020).

Key:
CEM leukemia cells = assay: Differential Nuclear Staining; format: cell-based, human; settings: 48 h
In short: (§1)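 Cells were seeded at 10,000/well and exposed to test compound for 48 h at 1% (v/v) final DMSO. The first screen used a single concentration with controls in quadruplicate. Dose-response used 0.5–100 μM in triplicate. Controls: DMSO vehicle, hydrogen peroxide (positive), untreated (negative). Hoechst 33342 plus PI were added 2 h before automated imaging, and colocalised signal was scored as dead. […] Two-tailed t-test versus DMSO.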

KCL-22 leukemia cells = assay: Differential Nuclear Staining; format: cell-based, human; settings: Homo sapiens, KCL-22, 48 h
In short: as §1

HDAC1 = HDAC1 (Homo sapiens, UniProt Q13547); assay: HDAC enzyme activity assay; format: biochemical
In short: (§2)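 Commercial enzyme was preincubated with serial inhibitor dilutions for 60 min at 30 °C in 25 mM Tris-HCl pH 8.0, 75 mM KCl and 0.001% Pluronic F-127. Reaction was started with 50 μM Boc-Lys(acetyl)-AMC, run 60 min at 30 °C, and stopped with 4.17 μM SAHA. Trypsin (0.4 mg/ml) released AMC, read at Ex 350/Em 450 nm. IC50 came from a four-parameter logistic fit.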

HDAC5 = HDAC5 (Homo sapiens, UniProt Q9UQL6); assay: HDAC enzyme activity assay; format: biochemical
In short: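 Commercial HDAC5 was preincubated with serial inhibitor dilutions for 60 min at 30 °C in Tris-HCl pH 8.0 buffer. Reaction used 20 μM Boc-Lys(trifluoroacetyl)-AMC for 60 min at 30 °C and was stopped with 1.7 μM SATFMK. Trypsin development followed, then AMC fluorescence at 350/450 nm. IC50 came from a four-parameter logistic fit.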

HDAC6 = biological target: T1, HDAC6 (Homo sapiens, UniProt Q9UBN7); assay: HDAC enzyme activity assay; format: biochemical
T1 sequence (Q9UBN7 1-1215): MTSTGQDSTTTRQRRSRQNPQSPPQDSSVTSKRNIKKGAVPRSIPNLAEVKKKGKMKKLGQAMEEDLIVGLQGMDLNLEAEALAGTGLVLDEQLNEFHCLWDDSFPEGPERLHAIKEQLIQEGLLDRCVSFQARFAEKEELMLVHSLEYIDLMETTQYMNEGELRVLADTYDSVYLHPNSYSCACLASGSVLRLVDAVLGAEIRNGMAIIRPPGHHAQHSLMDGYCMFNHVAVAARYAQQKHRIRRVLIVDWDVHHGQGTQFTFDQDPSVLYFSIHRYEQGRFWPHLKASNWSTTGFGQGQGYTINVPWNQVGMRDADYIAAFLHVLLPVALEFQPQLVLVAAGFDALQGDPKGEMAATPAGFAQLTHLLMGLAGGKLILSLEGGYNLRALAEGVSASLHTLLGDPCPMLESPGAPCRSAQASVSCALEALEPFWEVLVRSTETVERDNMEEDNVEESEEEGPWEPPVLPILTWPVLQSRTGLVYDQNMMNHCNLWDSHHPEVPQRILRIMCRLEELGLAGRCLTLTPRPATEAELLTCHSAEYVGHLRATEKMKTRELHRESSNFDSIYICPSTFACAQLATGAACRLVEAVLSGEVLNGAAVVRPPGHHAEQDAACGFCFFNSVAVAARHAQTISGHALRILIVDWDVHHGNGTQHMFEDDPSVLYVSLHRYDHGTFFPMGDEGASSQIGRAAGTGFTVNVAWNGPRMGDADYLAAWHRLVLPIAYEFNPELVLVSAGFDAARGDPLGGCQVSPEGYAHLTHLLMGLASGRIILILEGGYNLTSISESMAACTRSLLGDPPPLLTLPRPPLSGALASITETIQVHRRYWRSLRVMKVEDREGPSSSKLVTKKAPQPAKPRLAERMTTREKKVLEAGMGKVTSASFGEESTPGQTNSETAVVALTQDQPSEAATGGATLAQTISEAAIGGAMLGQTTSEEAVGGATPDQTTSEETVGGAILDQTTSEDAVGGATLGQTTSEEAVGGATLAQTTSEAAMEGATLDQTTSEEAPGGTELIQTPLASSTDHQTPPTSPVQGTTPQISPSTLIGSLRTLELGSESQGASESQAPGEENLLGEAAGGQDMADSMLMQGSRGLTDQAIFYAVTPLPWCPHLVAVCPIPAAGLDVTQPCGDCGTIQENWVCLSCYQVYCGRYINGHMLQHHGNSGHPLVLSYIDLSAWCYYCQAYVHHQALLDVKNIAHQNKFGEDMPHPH
In short: as §2

HDAC7 = biological target: T2, HDAC7 (Homo sapiens, UniProt Q8WUI4); assay: HDAC enzyme activity assay; format: biochemical
T2 sequence (Q8WUI4 1-952): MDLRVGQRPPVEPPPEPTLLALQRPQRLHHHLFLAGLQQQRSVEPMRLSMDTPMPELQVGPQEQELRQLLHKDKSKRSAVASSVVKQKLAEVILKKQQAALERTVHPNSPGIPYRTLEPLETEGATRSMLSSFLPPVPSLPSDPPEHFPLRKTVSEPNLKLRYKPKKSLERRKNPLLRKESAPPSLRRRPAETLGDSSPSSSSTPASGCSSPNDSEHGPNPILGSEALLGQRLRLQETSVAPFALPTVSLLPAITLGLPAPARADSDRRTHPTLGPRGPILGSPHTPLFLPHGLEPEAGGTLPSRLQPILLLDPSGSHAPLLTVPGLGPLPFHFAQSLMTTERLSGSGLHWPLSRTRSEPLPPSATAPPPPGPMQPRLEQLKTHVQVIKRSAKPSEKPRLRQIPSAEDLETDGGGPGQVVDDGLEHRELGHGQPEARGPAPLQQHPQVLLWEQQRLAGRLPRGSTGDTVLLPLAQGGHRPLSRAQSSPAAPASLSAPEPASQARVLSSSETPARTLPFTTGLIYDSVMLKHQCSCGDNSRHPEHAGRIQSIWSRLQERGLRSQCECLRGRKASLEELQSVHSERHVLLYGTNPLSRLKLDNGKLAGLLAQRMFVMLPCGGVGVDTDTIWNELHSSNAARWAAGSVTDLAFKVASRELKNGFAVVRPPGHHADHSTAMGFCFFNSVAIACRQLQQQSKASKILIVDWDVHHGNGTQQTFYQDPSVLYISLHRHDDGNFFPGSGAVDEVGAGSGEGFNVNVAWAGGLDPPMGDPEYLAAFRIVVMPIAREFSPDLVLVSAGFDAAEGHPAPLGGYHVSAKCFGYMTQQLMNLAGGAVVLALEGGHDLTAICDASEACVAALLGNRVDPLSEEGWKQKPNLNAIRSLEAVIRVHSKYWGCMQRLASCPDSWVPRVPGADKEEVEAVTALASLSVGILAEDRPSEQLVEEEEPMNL
In short: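 Commercial HDAC7 was preincubated with serial inhibitor dilutions for 60 min at 30 °C in 25 mM Tris-HCl pH 8.0, 75 mM KCl and 0.001% Pluronic F-127. The AMC-substrate reaction ran 60 min at 30 °C, followed by trypsin development and fluorescence reading at Ex 350/Em 450 nm. IC50 came from a four-parameter logistic fit.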

Sequence of HDAC5 (Q9UQL6 whole entry): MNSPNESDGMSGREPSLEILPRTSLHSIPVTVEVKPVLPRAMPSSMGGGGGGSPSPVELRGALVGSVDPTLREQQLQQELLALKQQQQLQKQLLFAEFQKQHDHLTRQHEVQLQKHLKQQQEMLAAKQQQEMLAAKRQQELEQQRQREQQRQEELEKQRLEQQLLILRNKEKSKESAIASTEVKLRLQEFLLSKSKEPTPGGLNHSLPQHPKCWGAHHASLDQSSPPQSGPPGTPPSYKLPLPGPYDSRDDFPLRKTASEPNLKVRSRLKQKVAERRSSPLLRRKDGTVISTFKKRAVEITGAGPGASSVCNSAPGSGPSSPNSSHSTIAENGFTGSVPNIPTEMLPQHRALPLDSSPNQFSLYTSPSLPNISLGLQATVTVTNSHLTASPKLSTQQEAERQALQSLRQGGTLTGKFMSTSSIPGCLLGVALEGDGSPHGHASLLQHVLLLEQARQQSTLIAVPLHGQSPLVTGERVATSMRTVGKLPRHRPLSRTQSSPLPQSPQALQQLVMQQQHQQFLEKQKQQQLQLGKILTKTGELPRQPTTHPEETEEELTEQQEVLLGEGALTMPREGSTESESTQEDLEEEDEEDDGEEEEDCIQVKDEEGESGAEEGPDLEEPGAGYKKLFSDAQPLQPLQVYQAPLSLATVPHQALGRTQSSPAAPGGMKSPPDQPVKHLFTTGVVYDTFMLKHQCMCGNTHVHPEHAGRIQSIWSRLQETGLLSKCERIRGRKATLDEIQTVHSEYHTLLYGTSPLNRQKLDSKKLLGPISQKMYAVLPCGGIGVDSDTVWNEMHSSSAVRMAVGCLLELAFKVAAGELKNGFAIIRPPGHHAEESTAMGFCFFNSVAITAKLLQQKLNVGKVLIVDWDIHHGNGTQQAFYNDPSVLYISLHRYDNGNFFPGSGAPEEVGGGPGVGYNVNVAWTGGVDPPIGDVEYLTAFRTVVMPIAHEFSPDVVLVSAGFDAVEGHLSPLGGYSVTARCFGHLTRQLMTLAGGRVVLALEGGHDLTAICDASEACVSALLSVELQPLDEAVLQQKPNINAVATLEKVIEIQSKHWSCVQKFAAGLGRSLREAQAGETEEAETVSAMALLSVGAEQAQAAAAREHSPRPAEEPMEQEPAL
Sequence of HDAC1 (Q13547 whole entry): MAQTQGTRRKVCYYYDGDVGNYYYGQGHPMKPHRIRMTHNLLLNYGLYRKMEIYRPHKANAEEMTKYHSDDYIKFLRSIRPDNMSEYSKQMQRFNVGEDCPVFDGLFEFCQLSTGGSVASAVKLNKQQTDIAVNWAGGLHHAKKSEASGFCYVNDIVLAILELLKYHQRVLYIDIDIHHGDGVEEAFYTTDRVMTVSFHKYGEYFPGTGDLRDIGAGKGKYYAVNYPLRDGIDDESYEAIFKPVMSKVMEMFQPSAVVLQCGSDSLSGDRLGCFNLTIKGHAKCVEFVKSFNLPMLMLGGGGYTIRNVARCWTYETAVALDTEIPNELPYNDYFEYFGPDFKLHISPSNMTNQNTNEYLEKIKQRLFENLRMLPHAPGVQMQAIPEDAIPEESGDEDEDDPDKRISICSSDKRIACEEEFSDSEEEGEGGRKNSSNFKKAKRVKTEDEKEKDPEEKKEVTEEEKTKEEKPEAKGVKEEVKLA

IC50 (HDAC1) [µM] | IC50 (HDAC5) [µM] | IC50 (HDAC6) [µM] | IC50 (HDAC7) [µM] | SMILES | cell death at 100 μM (CEM leukemia cells; CEM, DNS assay, 100 μM) [% cell death at 100 μM] | CC50 (KCL-22 leukemia cells) [µM] | CC50 (CEM leukemia cells; Homo sapiens) [µM]
> 50 | 43 | 26 | > 50 | Cc1c(NC(=O)CN2C(=O)SC(=Cc3ccccn3)C2=O)c(=O)n(-c2ccccc2)n1C [Compound P10, N-(1,5-dimethyl-3-oxo-2-phenyl-2,3-dihydro-1H-pyrazol-4-yl)-2-(2,4-dioxo-5-(pyridin-2-ylmethylene)thiazolidin-3-yl)acetamide] | 2.39 | 17.4 ± 2.4 | –
> 50 | > 50 | 17 | > 50 | O=C(CN1C(=O)SC(=Cc2ccccn2)C1=O)Nc1nc2ccccc2s1 [Compound P19, N-(benzo[d]thiazol-2-yl)-2-(2,4-dioxo-5-(pyridin-2-ylmethylene)thiazolidin-3-yl)acetamide] | – | 43.2 ± 0.23 | 79.9 ± 3.74
